Reference: the EternaBench riboswitch data

Test system: MS2 coat protein
Assay: apparent Kd, MS2 coat protein; higher = weaker binding; RNA-MaP array; tryptophan 2.4 mM where present
Summary of the method: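 Stalled E. coli RNA polymerase transcribed the designs on Illumina sequencing-chip clusters. SNAP-549-labelled MS2 coat protein was titrated from 0.7 or 1.5 nM, doubling to 3 µM, without and then with constant ligand, in 100 mM Tris-HCl pH 7.5, 80 mM KCl, 4 mM MgCl2, BSA, DTT, yeast tRNA and Tween-20. Per-cluster binding curves were fitted to green signal normalised to red-channel RNA signal and control-cluster median Fmax. The apparent Kd is the median of the filtered fits.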

[1] = designed as: ON switch for tryptophan, no ligand
[2] = ligand present: tryptophan, designed as: ON switch for tryptophan
[3] = designed as: OFF switch for tryptophan, no ligand
[4] = ligand present: tryptophan, designed as: OFF switch for tryptophan

Sequence | apparent Kd [1] [nM] | apparent Kd [2] [nM] | apparent Kd [3] [nM] | apparent Kd [4] [nM]
ACAUGAGGAUCACCCAUGUUUGAUGUUCCUCGAGGACCGGUACGGCCGCCACUCGAACGAGUGGCGCGCGAGCGCGCGCUCGCGC | 12.2 | 12.7 | – | –
GUGUGGAGCUCGGCCGCCACUCAAACAUGAGGAUCACCCAUGUAAAACAUGAGGAUCACCCAUGUGAGGACCGGGAGAAACACGA | – | – | 338 | 404
GGAUUCAACUCGGCCGCCACUGGUGAUCCUAAUGUACAUGAGGAUCACCCAUGUACAUGAGAAUAUAGGACCGGGAGAUAAGUUA | 29 | 24.2 | – | –
UCGGGCAGAGCGGCCGCCACUGUAUGGCGUGCGGAUGACGGAACAUGAGGAUCACCCAUGUUGUUUAGGACCGGGCUUGCCGCGA | – | – | 11.2 | 13.2
GACGAUAUGAUACGUCAGCAAUCCUCGAAACGAGGACCGGUACGGCCGCCACUCGAGUGAUACACAUGAGGAUCACCCAUGUACC | – | – | 39.3 | 53.2
UACUUGCUGACGGCCGCCACUAGAACAUGAGGAUCACCCAUGUAUGGCGGCCGUCAUGGGUGGACUAGGACCGGGUCAGCAAGAU | – | – | 9.84 | 13.6
UAAUCAGUGCCGGUUCUCGGAUCCUCAUGUCGAGGACCGGUACGGCCGCCACUCGAAACAUGAGGAUCACCCAUGUAAUAAUAAU | – | – | 89.6 | 65.8
GCAUCCUAGUCGGCCGCCACUGCAAUUGUAAUACUGCUACAUGAACAUGAGGAUCACCCAUGUAGCAGGACCGGGACUAGGAUGC | 164 | 27 | – | –
UCGCCCGGGUCGGCCGCCACUGCGGUGAUGUGACAUGAGGAUCACCCAUGUUGUCAUGUGGCACAUAGGACCGGGACCCGGGCGA | – | – | 30.5 | 29.9
UACUUGCUGACGGCCGCCACUAGAACAUGAGGAUCACCCAUGUAGGUCCUAGAUUCCUCAUGAACUAGGACCGGGUCAGCAAGAU | – | – | 52.6 | 12.4
AAUGGCCGUACCGGAAGGGUGAUCCUCAAACGAGGACCGGUACGGCCGCCACUCGAUAACAUGAGGAUCACCCAUGUAAUACAUA | – | – | 366 | 318
AUAAUAAUCCUCAUGUAAGGUCCUCGAUAACGAGGACCGGUACGGCCGCCACUCGAACAUGAGGAUCACCCAUGUACGAGGACCA | 42.5 | 32.6 | – | –
GUCCAAAGGUCGGCCGCCACUGUAGGAUGUGUUCUUUCACAUGAGGAUCACCCAUGUUGUUAUUAUAGGACCGGGAUUGUAGGAC | – | – | 20.5 | 18.5
UGUCAUGGAAACAUGACAGGUUCUACCGGUCGAGGACCGGUACGGCCGCCACUCGAUUGGUGGCACAUGAGGAUCACCCAUGUUA | 25.2 | 25.2 | – | –
GGAUAGGACACGGCCGCCACUGCCUAGGAUACUAGAAACAUUUCCUCACAUGAGGAUCACCCAUGUAGGACCGGGUGUCCUAUCG | – | – | 134 | 267
GUUAUAUACUCGGCCGCCACUGAGAGAGUCAUGUAAACAUGAGGAUCACCCAUGUAAUAUAUAUACAGGACCGGGAGUAUGGUAA | – | – | 14.3 | 13.5
GCAUCCUAGUCGGCCGCCACUGGUAUCAACACCUUCACCCGUGUGCACAUGAGGAUCACCCAUGUUAGGACCGGGACUAGGAUGC | 8.4 | 8.5 | – | –
UCGUAUGCGGCGGCCGCCACUCGCGGAUAACGAGAGCUUAACAUGAGGAUCACCCAUGUGUCAUGGAGGACCGGGCCCAUUCACA | 29.2 | 31.4 | – | –
UUCUUUAAGUCGGCCGCCACUGAAACAUGAGGAUCACCCAUGUAUAUUUGUGUAAAGGUGGAUUACAGGACCGGGACUAUAGUAA | – | – | 12 | 12
ACAUGAGGAUCACCCAUGUGCAUCACCCGACGAGGACCGGUACGGCCGCCACUCGGGUAUAUAUUUGCAUCGGGUGAUUUUACGU | 19.6 | 14.9 | – | –
ACUACGAAGACGGCCGCCACUGAUAUUCGUAGAUCCAUCAAUACAUGAGGAUCACCCAUGUAUAUCAGGACCGGGUCAAGAUGGU | – | – | 22.6 | 47.2
AUAUAUACAUGAGGAUCACCCAUGUUAUUACGAGGACCGGUACGGCCGCCACUCGAUAGAGUAGAAGUAAAUUGUAAUUCAUGUU | – | – | 12.4 | 12.6
AAUGUCGGAUCGGCCGCCACUGGUUGGCCCUGUGUACAUGAGGAUCACCCAUGUCCAUCCCAAACCAGGACCGGGAUCUUUAUGU | 36.1 | 13 | – | –
AAUGAGUGGUGGUCAAGUGAUCCUCAUGAACGAGGACCGGUACGGCCGCCACUCGAUAACAUGAGGAUCACCCAUGUAAUAAUAA | – | – | 16.5 | 14.8
UAUAUAUAUCACUAACUGUUGUGGACGUCUCGAGGACCGGUACGGCCGCCACUCGGGCGGCCUCACAUGAGGAUCACCCAUGUCC | – | – | 125 | 110
